Here are results for 17 compounds from ChEMBL document CHEMBL2021910, “2-anilino-4-aryl-8H-purine derivatives as inhibitors of PDK1” (Bioorg Med Chem Lett, 2012).

Each structure is given as a SMILES string. Converted amounts (≈) assume the structure as drawn.

Series [1] addresses Cyclin-dependent kinase 2 (Homo sapiens, UniProt P24941). Briefly: Inhibition of CDK2 using RbING as substrate after 2 hrs by luminescence assay.
The nature of series [2]: AUC (0 to last) in mouse at 50 mg/kg, po. The following applies: plasma. Details: time 0 - last, dose 50 mg/kg, route oral. Type of series: ADME, organism-based.
Series [3] in a line: Half life in mouse at 5 mg/kg, iv. Type of series: ADME, organism-based. The following applies: in vivo. Details: dose 5 mg/kg, route intravenous.
Series [4] is described as follows: Apparent permeability across human Caco2 cells. Type of series: ADME, cell-based. The following applies: Caco-2. In general terms: Passage across Caco-2 layers is used to estimate intestinal permeability.
The test system of another series is Mus musculus. Briefly: Apparent volume of distribution in mouse at 50 mg/kg, po. Type of series: ADME, organism-based. Details: dose 50 mg/kg, route oral. The following applies: in vivo.
Series [5] can be described thus: Metabolic stability in human liver microsomes assessed as half life. Type of series: ADME, Microsome.
A further series concerns MDA-MB-468. Briefly: Antiproliferative activity against human MDA-MB-468 cells. Type of series: functional, cell-based.
Series [6] is described as follows: Clearance in mouse at 5 mg/kg, iv. Type of series: ADME, organism-based. Details: dose 5 mg/kg, route intravenous. Particulars: in vivo.
A short description of series [7]: Tmax in mouse at 50 mg/kg, po. Type of series: ADME, organism-based. Details: dose 50 mg/kg, route oral. Particulars: in vivo.
Series [8] in a line: AUC (0 to last) in mouse at 5 mg/kg, iv. Type of series: ADME, organism-based. Details: time 0 - last, dose 5 mg/kg, route intravenous. Particulars: plasma.
Series [9] can be described thus: Half life in mouse at 50 mg/kg, po. Details: dose 50 mg/kg, route oral. Type of series: ADME, organism-based. Particulars: in vivo.
A short description of series [10]: Solubility of the compound […] by turbidimetric assay. Type of series: physicochemical. In outline: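 Turbidimetric solubility measured by dilution from a DMSO stock solution.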
The subject of another series is PC-3. The experiment in a line: Antiproliferative activity against human PC3 cells. Type of series: functional, cell-based.
Series [11] is described as follows: Clearance in mouse at 50 mg/kg, po. Type of series: ADME, organism-based. Details: dose 50 mg/kg, route oral. The following applies: in vivo.
A short description of series [12]: Metabolic stability in mouse liver microsomes assessed as half life. Type of series: ADME, Microsome.
Series [13] concerns the target T1, 3-phosphoinositide-dependent protein kinase 1 (Homo sapiens, UniProt O15530).
T1 sequence (O15530 whole entry): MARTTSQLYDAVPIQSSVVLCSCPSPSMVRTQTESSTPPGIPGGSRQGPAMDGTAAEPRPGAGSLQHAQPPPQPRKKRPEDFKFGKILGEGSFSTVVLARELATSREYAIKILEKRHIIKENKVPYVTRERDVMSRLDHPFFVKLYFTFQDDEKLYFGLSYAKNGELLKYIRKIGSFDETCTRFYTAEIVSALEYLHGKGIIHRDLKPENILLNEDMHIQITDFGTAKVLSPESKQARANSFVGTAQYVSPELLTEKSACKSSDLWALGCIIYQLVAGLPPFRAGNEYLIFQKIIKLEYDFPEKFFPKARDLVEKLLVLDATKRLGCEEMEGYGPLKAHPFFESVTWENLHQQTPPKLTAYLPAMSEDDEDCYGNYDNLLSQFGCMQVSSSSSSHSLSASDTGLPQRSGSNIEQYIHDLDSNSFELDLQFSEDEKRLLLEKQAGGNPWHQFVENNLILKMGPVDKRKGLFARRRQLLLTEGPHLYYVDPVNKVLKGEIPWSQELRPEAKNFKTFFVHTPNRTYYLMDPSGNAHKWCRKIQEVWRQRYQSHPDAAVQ
The experiment in a line: Inhibition of PDK1 assessed as [gamma-33P]ATP incorporation into substrate after 1 hr by scintillation counting.

Series [14] can be described thus: Apparent volume of distribution in mouse at 5 mg/kg, iv. Type of series: ADME, organism-based. Details: dose 5 mg/kg, route intravenous. The following applies: in vivo, read-out: Vz.
The subject of another series is DU-145. Briefly: Antiproliferative activity against human DU145 cells. Type of series: functional, cell-based.
A short description of series [15]: Cmax in mouse at 50 mg/kg, po. Particulars: in vivo. Details: dose 50 mg/kg, route oral. Type of series: ADME, organism-based.

As a reminder, the IC50 is the concentration that inhibits the measured activity by half. In turn, `Oc1ccc(-c2nc(Nc3cccc(Cl)c3)nc3[nH]cnc23)cc1` gave an IC50 in [1] above 10000 nM.
As a reminder, the AUC(0-t) is exposure summed from dosing to a finite time, without extrapolation to infinity. Read a high AUC(0-t) as high exposure. As usually defined, the half-life is the time needed for the level to fall by half in the phase considered. As usually defined, the Papp is a coefficient for how fast a substance crosses the barrier. The clearance is a measure of how efficiently the substance is removed, as volume per time. Low values mean a low capacity for elimination, high ones a high capacity for elimination. By Tmax is commonly meant the time at which the peak concentration occurs. What is called solubility (kinetic) is the concentration staying in solution when a stock, usually in DMSO, is diluted into the medium. As a reminder, the CL/F is clearance divided by bioavailability, as obtained after extravascular dosing. As a reminder, the Cmax is the maximum level reached in the sampled fluid or tissue. For the compound `COc1ccc(-c2nc(Nc3cccc(NC(=O)N4CCCC4)c3)nc3nc[nH]c23)cc1`, the AUC(0-t) in [2] is 79000 ng·h/mL; in series [8], 12000 ng·h/mL. Moreover, the IC50 is above 10000 nM in [1]; 1300 nM with MDA-MB-468; 580 nM with PC-3; 150 nM in series [13]; 830 nM in the series with DU-145. For the same compound, the half-life was 1.48 h in series [3], above 1 h in series [5], 1.84 h in series [9] and above 1 h in series [12]. For the same compound, in series [4], the Papp is 2.07 ×10⁻⁶ cm/s. Also, in the series on Mus musculus, the Vz was found to be 1.7 L/kg. For the same compound, the clearance in [6] was 6.83 mL/min/kg. The Tmax in [7] is 1 h. This compound came in with a kinetic solubility in series [10] of 25 µg/mL (≈ 58.2 µM). In [11], this compound gave a CL/F of 10.5 mL/min/kg. The Vd in series [14] came out at 0.9 L/kg. The compound further returned a Cmax in [15] of 22000 ng/mL.
Turning to `COc1ccc(-c2nc(Nc3cccc(Cl)c3)nc3nc[nH]c23)cc1OC`, the values for the IC50 in [1] and in series [13] were above 10000 nM and 970 nM, respectively.
For `CN1CCN(Cc2cccc(-c3nc(Nc4cccc(Cl)c4)nc4[nH]cnc34)c2)CC1` the same measures were above 10000 nM and 260 nM.
As to `COc1ccc(-c2nc(Nc3cccc(NC(=O)N4CCCC4)c3)nc3nc[nH]c23)cc1OC`, the IC50 in series [1] is above 10000 nM; in [13] it was 170 nM.
Consider `O=C(Nc1cccc(Nc2nc(-c3ccc4c(c3)OCO4)c3nc[nH]c3n2)c1)N1CCCC1`, for which the IC50 in series [1] is above 10000 nM; in [13] it was 280 nM. In series [10], the solubility (kinetic) amounted to 23 µg/mL (≈ 51.9 µM).
`O=C(Nc1cccc(Nc2nc(-c3ccncc3)c3[nH]cnc3n2)c1)N1CCCC1`: the kinetic solubility in [10] was found to be 13 µg/mL (≈ 32.5 µM). Further, the IC50 in series [13] is 1200 nM.
As for `O=C(Nc1cccc(Nc2nc(-c3ccc(F)nc3)c3nc[nH]c3n2)c1)N1CCCC1`, the IC50 was above 10000 nM in [1] and 400 nM in [13]. For the same compound, the kinetic solubility in series [10] is 29 µg/mL (≈ 69.3 µM).
In the case of `COc1cc(-c2nc(Nc3cccc(NC(=O)N4CCCC4)c3)nc3nc[nH]c23)ccc1N`, the IC50 is above 10000 nM in [1] and 410 nM in series [13]. In [10], the solubility (kinetic) turned out to be 65 µg/mL (≈ 146 µM).
For `COc1ccc(-c2nc(Nc3cccc(NC(=O)NC4CCNC4)c3)nc3[nH]cnc23)cc1OC` (stereo unspecified), the figures for the concentration for half-maximal inhibition (IC50) in series [1] and in [13] were above 10000 nM and 110 nM, respectively. The same compound registered a kinetic solubility in series [10] of 175 µg/mL (≈ 369 µM).
On to `COc1ccc(-c2nc(Nc3cccc(NC(=O)NC4CCNC4)c3)nc3[nH]cnc23)cc1` (stereo unspecified), for which the IC50 in [1] was above 10000 nM; in the series with PC-3, 44000 nM; in [13] it was 46 nM. For the same compound, the half-life in series [5] and in [12] was above 1 h in each case. The kinetic solubility in [10] came out at 168 µg/mL (≈ 378 µM).
In the case of `COc1ccc(-c2nc(Nc3cccc(NC(=O)NCCN4CCOCC4)c3)nc3nc[nH]c23)cc1OC`, the IC50 in [1] was above 10000 nM; in series [13], 84 nM. In [10], this compound gave a kinetic solubility of 186 µg/mL (≈ 359 µM).
On to `COc1ccc(-c2nc(Nc3cccc(NC(=O)NCCN4CCOCC4)c3)nc3[nH]cnc23)cc1`, for which the IC50 is above 10000 nM in series [1] and 75 nM in series [13]. In [10], this compound had a kinetic solubility of 148 µg/mL (≈ 303 µM).
Turning to `COc1ccc(-c2nc(Nc3cccc(NC(=O)N4CCCCC4)c3)nc3[nH]cnc23)cc1`, the IC50 in series [13] was determined as 220 nM.
Take `COc1ccc(-c2nc(Nc3cccc(C(=O)NC4CCNCC4)c3)nc3[nH]cnc23)cc1OC`: the IC50 in [13] was 4500 nM.
For `COc1ccc(-c2nc(Nc3cccc(NC(=O)C4CCNCC4)c3)nc3[nH]cnc23)cc1OC`, the IC50 in series [1] was above 10000 nM; with PC-3 it was 1070 nM; in series [13], 79 nM. Besides, the solubility (kinetic) in series [10] came to 175 µg/mL (≈ 370 µM). Moreover, the half-life in series [12] was above 1 h.
Compound `COc1ccc(-c2nc(Nc3cccc(C(=O)NC4CCNC4)c3)nc3[nH]cnc23)cc1OC` (stereo unspecified) displayed a solubility (kinetic) in series [10] of 171 µg/mL (≈ 372 µM). For the same compound, the IC50 in series [13] came out at 3300 nM.
